Screening results: PubChem BioAssay, Broad Institute
An excerpt weighted towards active compounds, which were near 2.2% of everything screened.
Env fusion inh – inhibitors of HIV Env-mediated cell fusion; HeLa-JRFL Env/CEM21 cell fusion, luciferase; inhibition, % at 12.3 µM; hit rate 1.1% among 360,000; AID 651610;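 active = mean replicate inhibition score of at least 50 and every replicate individually at or above 50; inconclusive = only one of the two criteria met; inactive = mean below 50 and not all replicates reaching 50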
ERp5 inh – ERp5 (human) disulfide isomerase inhibition; Q15084; ERp5 insulin aggregation, absorbance 650 nm, 90 min; inhibition, % at 9.99 µM; hit rate 0.05% among 350,000;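 active = mean replicate inhibition above about 25%, with every replicate also reaching it, limit read from the data, passing the limit was not always enough; inconclusive = only one of those two criteria met; inactive = neither criterion met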
Target sequence (Q15084 whole entry, looked up): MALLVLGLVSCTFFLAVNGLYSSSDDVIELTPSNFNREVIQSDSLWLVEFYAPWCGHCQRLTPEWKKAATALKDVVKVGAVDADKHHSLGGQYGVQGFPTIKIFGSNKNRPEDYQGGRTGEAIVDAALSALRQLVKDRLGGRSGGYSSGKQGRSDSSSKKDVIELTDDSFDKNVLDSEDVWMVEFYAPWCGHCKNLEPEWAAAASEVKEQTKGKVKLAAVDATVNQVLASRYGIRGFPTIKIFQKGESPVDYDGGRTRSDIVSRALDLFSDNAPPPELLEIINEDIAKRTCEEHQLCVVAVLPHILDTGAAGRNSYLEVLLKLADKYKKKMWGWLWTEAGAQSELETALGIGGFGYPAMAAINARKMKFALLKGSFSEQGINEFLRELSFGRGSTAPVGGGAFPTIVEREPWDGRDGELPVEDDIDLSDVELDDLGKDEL
rRNA inh HTS – inhibitors of bacterial rRNA selective over humanized ribosomes. E. coli WT GFP vs humanized-ribosome RFP mutants, fluorescence, 24 h; hits give low values; DMSO median 0, no signal -100. GFP signal change (wild-type ribosome), % (concentration not given with the values). AID 720706. hit rate 1.6% among 350,000;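 active = significant combined selectivity score with lowered wild-type GFP, culture density cut under 30%, mutant RFP and density less affected; inactive = any of these conditions unmet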
PDI inh – inhibitors of human protein disulfide isomerase | PDI insulin aggregation turbidity, A650, 90 min | inhibition, % at 10 µM | hit rate 0.052% among 350,000;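 active = mean inhibition across replicates of 30% or more, whatever share of single replicates reach that level; inconclusive = mean inhibition below 30% while every single replicate reaches 30%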
PvdQ acylase – P. aeruginosa PvdQ acylase inhibition. AID 488965. inhibition, % at 10 µM. purified PvdQ acylase, fluorescence plate reader. hit rate 0.063% among 340,000; in the data active = inhibition above about 30%, passing the limit was not always enough; inconclusive = no clear call, values can overlap the other calls
FN deposition inh – fibronectin deposition inhibition. hit rate 0.086% among 350,000. inhibition, % at 12.6 µM. AH1F fibroblasts, Alexa488-fibronectin deposition fluorescence, overnight. AID 743247;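 active = mean inhibition across replicates of 30% or more, regardless of how many single replicates reach that level; inconclusive = mean under 30% yet at least half of replicates reach 30%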
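Material: AH1F fibroblasts assembling fluorescent fibronectin matrix; amount: 10000 AH1F cells/well; medium: DMEM, 2% serum; reagent: Alexa488-fibronectin, 24 nM final in well; dosing: single compound dose, delivered by pin transfer; incubation: 1 h adhesion, overnight exposure; detection: fluorescence after three HBSS washes, excitation 485 nm, emission 525 nm; measure: fibronectin deposition inhibition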
Of the large screens only hits and unclear results are named; the others gave an inactive call; [ ] = remark or other dose.

Cc1noc(C)c1S(=O)(=O)Nc1ccc2c(c1)C(=O)N([C@H](C)CO)C[C@@H](C)[C@@H](CN(C)S(=O)(=O)c1cccs1)OCCCC[C@@H](C)O2	none (no result: ERp5 inh, PDI inh, PvdQ acylase)
CCCC#Cc1cnc2c(c1)C(=O)N([C@@H](C)CO)C[C@@H](C)[C@H](CN(C)Cc1ccccc1F)O2	none (no result: Env fusion inh, ERp5 inh, PDI inh, PvdQ acylase, FN deposition inh)
O=C(NCc1ccc(F)cc1)OC1CC2CC1[C@H]1CCCCN1C2=O (some centres not stated)	FN deposition inh 30 (no result: PDI inh, PvdQ acylase)
O=C(NCCN1CCC(n2c(=O)[nH]c3ccccc32)CC1)c1ccc(OC(F)(F)F)cc1	none (no result: PDI inh, PvdQ acylase)
O=C(C[C@H]1CC[C@H]2[C@@H](COC[C@H](O)CN2Cc2ccccc2)O1)NCCc1ccccc1	none (no result: Env fusion inh, PDI inh, PvdQ acylase)
CNC[C@H]1Oc2ccc(NC(C)=O)cc2CC(=O)N(C)C[C@H]1C	none (no result: Env fusion inh, ERp5 inh, PDI inh, PvdQ acylase)
Cc1noc(C)c1NC(=O)N(C)C[C@@H]1Oc2ccc(N(C)C)cc2CC(=O)N([C@@H](C)CO)C[C@@H]1C	none (no result: PDI inh, PvdQ acylase)
O=S(=O)(c1ccccc1F)N1CC[C@H]2[C@H](CO)Nc3ccc(-c4cccc(F)c4)cc3[C@H]21	FN deposition inh 34 (no result: Env fusion inh, PDI inh, PvdQ acylase)
COc1ccccc1CCNC(=O)CSc1nc(-c2ccco2)cc(C(F)(F)F)n1	Env fusion inh 59.2
Cc1cc(C(=O)CSc2nc3ccccc3[nH]2)c(C)n1Cc1ccco1	rRNA inh HTS -34
COc1ccc(OC)c(NC(=O)c2cc(-c3cc(Cl)ccc3O)n[nH]2)c1	Env fusion inh 55.2 (no result: ERp5 inh, rRNA inh HTS)
C[C@@H]1CN([C@@H](C)CO)S(=O)(=O)c2ccc(-c3ccccc3)cc2O[C@H]1CN(C)Cc1cccc(F)c1	none (no result: PDI inh, PvdQ acylase)
O=C(CNCc1ccc(Cl)cc1)Nc1ccc(C(=O)N2CCCCCC2)cc1	rRNA inh HTS -30
Cc1ccc(-c2csc(NC(=O)C3CCN(S(=O)(=O)c4cccs4)CC3)n2)cc1	Env fusion inh 63 (no result: ERp5 inh, rRNA inh HTS)
CCN(c1ccc(OC)cc1)S(=O)(=O)c1ccc2c(c1)NC(=O)CS2	rRNA inh HTS -27.2
CN(C)CC#Cc1cccc(-c2nc(C(=O)N[C@@H]3CCN(Cc4ccccc4)C3)cc3c2[C@H](CCO)N(S(=O)C(C)(C)C)C3)c1 (some centres not stated)	none (no result: Env fusion inh, rRNA inh HTS, PDI inh, PvdQ acylase, FN deposition inh)
COc1ccc(S(=O)(=O)Nc2ccc3c(c2)CC(=O)N([C@H](C)CO)C[C@H](C)[C@H](CN(C)S(=O)(=O)c2ccc(OC)cc2)O3)cc1	Env fusion inh 56[16.7 µM] (no result: PDI inh, PvdQ acylase, FN deposition inh)
NC(=O)c1ccc(N2CCN(c3ccc(O)cc3)CC2)c([N+](=O)[O-])c1	Env fusion inh 65.5 (no result: ERp5 inh, rRNA inh HTS)
CN(C)CCCNC(=O)[C@H]1[C@H](CO)[C@H]2Cn3c(ccc(C4=CCCC4)c3=O)[C@H]2N1CCC(F)(F)F	Env fusion inh 57[16.7 µM] (no result: PDI inh, PvdQ acylase, FN deposition inh)
COc1ccc([C@@H]2[C@@H]3C(=O)N(C(C)(C)C)C(=O)[C@@H]3[C@]3(C)C(=O)N(c4ccc(C(F)(F)F)cc4)C(=O)N23)cc1	Env fusion inh 66.0
Cc1cc(C(=O)Nc2sc3c(c2C#N)CCCC3)no1	rRNA inh HTS -31 (no result: Env fusion inh, FN deposition inh)
CN1C(=O)c2cc(NC(=O)c3ccc(C(F)(F)F)cc3)ccc2OC[C@H]2O[C@H](CC(=O)NC3Cc4ccccc4C3)CC[C@@H]21	none (no result: PDI inh, PvdQ acylase)
C[C@H]1CN([C@@H](C)CO)C(=O)Cc2cc(NC(=O)c3ccncc3)ccc2O[C@H]1CN(C)C(=O)Nc1ccccc1	none (no result: Env fusion inh, PDI inh, PvdQ acylase, FN deposition inh)
CCC(=O)Nc1ccc2c(c1)C(=O)N(C)[C@@H]1CC[C@H](CC(=O)N[C@@H](C)c3ccccc3)O[C@H]1CO2	none (no result: PDI inh, PvdQ acylase)
CC(=O)c1c(C)[nH]c(C(=O)OCC(=O)N2CCN(c3ccccc3)CC2)c1C	none (no result: PvdQ acylase)
C=C1CCN([C@@H](C)C(=O)OCc2cccc(C)c2)S(=O)(=O)c2ccccc21	none
COc1ccc(S(=O)(=O)N2CCC3(CC2)CN(Cc2ccccc2OC)[C@@H](CO)c2[nH]c4cc(OC)ccc4c23)cc1	none (no result: Env fusion inh, PDI inh, PvdQ acylase, FN deposition inh)
CN1C(C(=O)Nc2cccc(O)c2)=CC(c2cccs2)=NS1(=O)=O	none (no result: PDI inh)
CC(=O)Nc1ccc(S(=O)(=O)Nc2nc3ccc(C)cc3s2)cc1	none (no result: FN deposition inh)
COc1ccc(C)cc1NC(=O)CCNS(=O)(=O)c1ccc2c(c1)CC(C)N2C(C)=O (configuration not stated)	Env fusion inh 79.0
CC(=O)c1cccc(NC(=O)C2=CC(c3cccs3)=NS(=O)(=O)N2C)c1	rRNA inh HTS -20
CC1(C)CC[C@]2(C(=O)n3ccnc3)CC[C@]3(C)[C@H](C(=O)C=C4[C@@]5(C)C=C(C#N)C(=O)C(C)(C)[C@@H]5CC[C@]43C)[C@@H]2C1	Env fusion inh 109
O=C(c1cccs1)c1sccc1Cc1ccccc1	rRNA inh HTS -16 (no result: FN deposition inh)
